Columns and labels:
[1] = biological target: T1, Proteasome Macropain subunit MB1 (Homo sapiens, UniProt P28074); test: Inhibition of chymotrypsin like activity of human erythrocyte-derived 20S proteasome preincubated for 10 mins using Suc-LLVY-AMC as substrate after 60 mins by fluorescence assay
T1 sequence (P28074 whole entry): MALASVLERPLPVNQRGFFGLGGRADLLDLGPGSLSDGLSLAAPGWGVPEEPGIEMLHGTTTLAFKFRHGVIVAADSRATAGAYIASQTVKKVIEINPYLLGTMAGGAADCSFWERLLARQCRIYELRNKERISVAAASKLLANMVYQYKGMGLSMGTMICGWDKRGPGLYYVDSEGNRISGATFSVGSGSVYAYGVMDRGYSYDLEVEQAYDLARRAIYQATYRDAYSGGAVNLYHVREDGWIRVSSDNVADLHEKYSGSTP
How it was run: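 Enzymatic IC50 from eight inhibitor concentrations, each point assayed in duplicate; β5 (chymotrypsin-like) subunit of human proteasome.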

[2] = Cytotoxicity against human U266 cells after 72 hrs by MTS assay; format: functional, cell-based; settings: U-266, 72 h
How it was run: (§1)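 Cellular IC50 from a ten-concentration series, each concentration tested in triplicate.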

[3] = Cytotoxicity against human RPMI8226 cells after 72 hrs by MTS assay; format: functional, cell-based; settings: RPMI-8226, 72 h; how it was run: as §1
[4] = Cytotoxicity against human ARH77 cells after 72 hrs by MTS assay; format: functional, cell-based; settings: ARH-77, 72 h; how it was run: as §1

Row | Structure (SMILES) | IC50 ([1]; read-out: IC50) | IC50 [1] | IC50 [2] | IC50 [3] | IC50 [4]
1 | COCCC(=O)N[C@@H](Cc1ccccc1)C(=O)N[C@@H](CC(C)C)B(O)O | 8.47 nM |  | 11.5 nM | 7.32 nM | 9.03 nM
2 | O=C(N[C@@H](Cc1ccccc1)C(=O)N[C@H](CB(O)O)c1ccccc1)c1ccccc1 |  | Not Active |  |  | 
3 | COCC(=O)N[C@@H](Cc1ccccc1)C(=O)N[C@@H](CC(C)C)B(O)O | 6.31 nM |  | 6.04 nM | 4.56 nM | 5.72 nM
4 | CC(C)C[C@H](NC(=O)[C@H](Cc1ccccc1)NC(=O)CC(C)(C)C)B(O)O | 4.69 nM |  | 8.01 nM |  | 8.31 nM
5 | CC(C)C[C@@H](CB(O)O)NC(=O)[C@H](Cc1ccccc1)NC(=O)c1ccccc1 |  | Not Active |  |  | 
6 | O=C(N[C@@H](Cc1ccccc1)C(=O)N[C@@H](CCc1ccccc1)CB(O)O)c1cnccn1 |  | Not Active |  |  | 
7 | CCCC(=O)N[C@@H](Cc1ccccc1)C(=O)N[C@@H](CC(C)C)B(O)O | 6.94 nM |  | 8.51 nM | 5.61 nM | 7.87 nM
8 | CC(C)C[C@H](NC(=O)[C@H](Cc1ccccc1)NC(=O)[C@H]1CCCc2ccccc21)B(O)O | 1.2 nM |  |  |  | 
9 | CC(C)C[C@H](NC(=O)[C@H](Cc1ccccc1)NC(=O)c1cnccn1)B(O)O [BORTEZOMIB] |  |  | 5.73 nM |  | 6.07 nM

The next lines start with results.

Row | IC50 ([1]; read-out: IC50) | IC50 [1] | Structure (SMILES) | IC50 [2] | IC50 [3] | IC50 [4]
10 | 1.02 nM |  | CC(C)C[C@@H](NC(=O)CC(NC(=O)[C@H]1CCCc2ccccc21)c1cccc(F)c1)B(O)O (some centres undefined) |  |  | 
11 | 4.82 nM |  | CC(C)C[C@H](NC(=O)[C@H](Cc1ccccc1)NC(=O)C1CCCC1)B(O)O | 2.48 nM |  | 3.87 nM
12 |  | Not Active | O=C(N[C@@H](Cc1ccccc1)C(=O)N[C@@H](CCc1ccccc1)CB(O)O)c1ccccc1 |  |  | 
13 |  | Not Active | O=C(N[C@@H](Cc1ccccc1)C(=O)N[C@H](CB(O)O)c1ccccc1)c1cnccn1 |  |  | 
14 |  | Not Active | CC(C)C[C@@H](CB(O)O)NC(=O)[C@H](Cc1ccccc1)NC(=O)c1cnccn1 |  |  | 
15 | 1.6 nM |  | CC(C)C[C@H](NC(=O)[C@H](Cc1ccccc1)NC(=O)c1cccc2c1CCCC2)B(O)O |  |  | 

Reference: ChEMBL document CHEMBL3784932, “Design, synthesis and docking studies of novel dipeptidyl boronic acid proteasome inhibitors constructed from αα- and αβ-amino acids” (Bioorg Med Chem Lett, 2016)
